Screens: PubChem, Broad Institute
AF4-AF9 inh – blocks AF4 peptide binding to human AF9. P42568. AlphaScreen, biotin-AF4 peptide binding to FLAG-AF9. inhibition, % at 10 µM. 0.47% of 350,000 active. AID 651704;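 active means every replicate reaching a set inhibition limit, whatever the replicate mean, cut at about 25% in these data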;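 further: 0% = plate neutral control median and 100% = total signal loss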
GSIS activator – primary screen for activators of insulin secretion dependent on glucose, INS-1E cells, GLuc reporter luminescence | INS-1E GLuc reporter insulin secretion, 2-3 h | activation, % at 16.6 µM | 0.61% of 370,000 active | AID 743287;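 active means lowest replicate activation of at least 40%, so every replicate reaches that level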;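 further: 0% = median of neutral control wells and 100% = median of IBMX positive control wells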
S100A4 inh HTS – inhibitors of human S100A4 binding to myosin IIA peptide | P26447 | S100A4/TAMRA-MyoIIA peptide fluorescence polarization | inhibition, % at 10.7 µM | 0.14% of 360,000 active;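 active means mean inhibition of at least 70% across replicates, with every replicate also reaching that level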
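incubation = readout 5 min after mixing, signal stable up to 60 min | system = S100A4 monomer protein | buffer or medium = HEPES pH 7.2 with CaCl2, KCl, NaCl, DTT, Triton | benchmarks = neutral control DMSO, positive control TFP | also added = fluorescent myosin IIA peptide, 5 nM | compound dosing = one concentration per compound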
RAD52 anneal inh – inhibitors of human RAD52 DNA annealing | 0.46% of 360,000 active | recombinant RAD52 DNA annealing, FRET fluorescence | AID 651710 | P43351 | inhibition, % at 18.7 µM;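 active means every replicate showing at least 50% inhibition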
RAD54 branch – blocks human RAD54 Holliday junction branch migration; Q92698; FAM/BHQ fluorescence; inhibition, % at 10.4 µM; 0.14% of 360,000 active;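 active means mean normalized replicate activity at least 40 and at least half of replicates scoring 40 or more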;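 further: 0% = median of neutral control wells and 100% = median of positive control wells; inhibitors cause a drop in the FAM fluorescence signal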
Target sequence (Q92698 whole entry, looked up): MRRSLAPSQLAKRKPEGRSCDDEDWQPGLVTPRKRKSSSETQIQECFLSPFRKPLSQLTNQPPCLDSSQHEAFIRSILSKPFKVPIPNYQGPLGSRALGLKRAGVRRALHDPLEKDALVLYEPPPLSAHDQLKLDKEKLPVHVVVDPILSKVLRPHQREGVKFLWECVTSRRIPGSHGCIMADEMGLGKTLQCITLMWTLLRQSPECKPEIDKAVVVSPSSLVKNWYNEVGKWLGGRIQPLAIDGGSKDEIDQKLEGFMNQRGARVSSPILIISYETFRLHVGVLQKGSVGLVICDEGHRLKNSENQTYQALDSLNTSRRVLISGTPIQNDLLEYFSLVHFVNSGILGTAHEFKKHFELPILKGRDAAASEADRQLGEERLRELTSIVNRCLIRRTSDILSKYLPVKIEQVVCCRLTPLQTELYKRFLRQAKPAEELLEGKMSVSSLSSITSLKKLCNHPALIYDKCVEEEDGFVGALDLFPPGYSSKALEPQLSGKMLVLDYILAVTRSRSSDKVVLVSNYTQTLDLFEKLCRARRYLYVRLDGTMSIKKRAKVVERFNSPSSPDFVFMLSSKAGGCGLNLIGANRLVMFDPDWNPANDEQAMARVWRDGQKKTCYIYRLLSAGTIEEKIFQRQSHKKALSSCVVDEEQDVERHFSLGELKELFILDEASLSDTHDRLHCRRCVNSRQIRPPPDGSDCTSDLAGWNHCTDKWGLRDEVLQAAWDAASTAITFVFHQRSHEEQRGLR
The depositor's hits bear a star; i = inactive; / = no result shown; + = active, no number. Rows were chosen to be rich in hits. Some 1.3% of all compounds tested hit in one or more screens of this group.

SMILES | AF4-AF9 inh | GSIS activator | S100A4 inh HTS | RAD52 anneal inh | RAD54 branch
Cc1ccc(NC(=O)N(CCCN2CCOCC2)Cc2cccnc2)cc1C | 39* | -5 | -8 | -2 | 3
CCCc1cn(CC[C@@H]2CC[C@H](NC(=O)C3CCCC3)[C@H](CO)O2)nn1 | -3 | -2 | 116* | -3 | -20
O=C(CCN1CCCCC1)NCC[C@@H]1CC[C@H](NC(=O)Cc2cccnc2)[C@H](CO)O1 | / | 2 | / | / | /
COc1ccc2c3c([nH]c2c1)[C@H](CO)N(C(=O)CN(C)C)CC31CCN(Cc2ccccc2Cl)CC1 | 28* | -1 | 5 | 33 | /
CC(C)NC(=O)Nc1ccc2c(c1)CC(=O)N([C@@H](C)CO)C[C@@H](C)[C@H](CN(C)C(=O)Nc1ccc(F)cc1)O2 | -10 | 6 | / | 21 | -1
CC=Cc1ccc2n(c1=O)C[C@H]1[C@H](CO)[C@@H](C(=O)NCc3ccc4c(c3)OCO4)[C@@H]2N1C(=O)C1CC1 (mixture of isomers) | 2 | 19 | 3 | 58* | 9
COc1ccc(-c2nc(N3CCCCCC3)sc2C(=O)c2ccccc2)cc1 | / | / | / | / | 3
CN(C)c1ccc(Nc2ncnc3ccc(Br)cc23)cc1 | 26* | -9 | -7 | -19 | -3
CC(O)c1nc2ccccc2n1C1CCCCC1 (centres undefined) | / | 63* | / | / | -2
CN=c1scc(-c2ccccc2F)n1/N=C/c1ccc[nH]1 | 45* | 4 | 21 | -4 | /
CCc1nnc(NC(=O)C(CC)c2ccccc2)s1 (centres undefined) | / | -6 | / | / | 10
O=C([C@@H]1[C@@H](CO)[C@@H]2Cn3c(ccc(/C=C/c4ccccc4)c3=O)[C@@H]2N1CC1CC1)N1CCCCC1 | -12 | -19 | -3 | -15 | -9
Cc1ccc2nc(N/N=C/c3ccccc3C#N)nc(-c3ccccc3)c2c1 | 16 | 48* | -7 | -24 | 10
c1cc(-c2ccc(C3[C@H]4CNC[C@@H]3N4CC3CCCCC3)cc2)ccn1 (some centres undefined) | 29* | 15 | -5 | -14 | /
Cc1cc(/C=C\c2ccccc2)nc2ccccc12 | 26* | 19 | -1 | -3 | /
C[C@@H]1CCCCO[C@@H](CN(C)C(=O)Cc2ccccc2)[C@@H](C)CN([C@H](C)CO)C(=O)c2cc(NS(=O)(=O)c3ccccc3)ccc2O1 | 5 | -6 | 0 | -28 | /
O=C(COc1ccc2c(c1)OCO2)Nc1ccc2c(c1)oc1ccccc12 | / | 81* | / | / | 3
Cc1ccc(S(=O)(=O)Nc2ccc3c(c2)C(=O)N([C@H](C)CO)C[C@@H](C)[C@@H](CN(C)C(=O)CCCN(C)C)OCCCC[C@H](C)O3)cc1 | -1 | 18 | -1 | 8 | 13
CCCNC(=O)N1C[C@@H](O)COC[C@@H]2O[C@H](CC(=O)N[C@H]3CCN(Cc4ccccc4)C3)CC[C@H]21 | -8 | -8 | -4 | -1 | -5
COC(=O)C1Cc2c([nH]c3ccccc23)C2(CCN(Cc3ccccc3)CC2)N1 (centres undefined) | 30* | -11 | -2 | 2 | 3
O=C(c1ccccc1F)N1C[C@H]2O[C@H](CNS(=O)(=O)c3ccccc3)CC[C@H]21 | -4 | / | -10 | -6 | /
C[C@@H]1CN([C@H](C)CO)C(=O)c2cc(NC(=O)Nc3ccc(F)cc3)ccc2O[C@@H](C)CCCCO[C@H]1CN(C)C(=O)C1CCCCC1 | 5 | -18 | 65 | 0 | -9
CCCC(O)(CCC)C(=O)NN1CCCCC1 | 3 | 10 | 4 | -17 | 3
CCn1cc(/C=C(\NC(=O)c2cc(OC)c(OC)c(OC)c2)C(=O)NCCCN2CCOCC2)c2ccccc21 | 25* | 11 | -1 | -14 | /
Cc1ccc(S(=O)(=O)N(C)C[C@H]2OCCCC[C@@H](C)Oc3ccc(NC(=O)CCCN(C)C)cc3C(=O)N([C@H](C)CO)C[C@@H]2C)cc1 | -2 | 6 | 19 | 14 | 4
SMILES | AF4-AF9 inh | GSIS activator | S100A4 inh HTS | RAD52 anneal inh | RAD54 branch
O=C(Nc1ccc2c(c1)OCO2)N[C@H]1CC[C@H](CCNC(=O)C2CCCC2)O[C@H]1CO | 2 | 3 | -20 | 11 | 8
COc1ccc(-c2cc(=O)c3cc(O)ccc3o2)cc1 | -4 | -2 | 2 | -11 | 7
NC(=O)C1CCN(C2=C(NS(=O)(=O)c3ccc(Br)cc3)C(=O)c3ccccc3C2=O)CC1 | 32* | 11 | -3 | 0 | 0
O=C(N[C@H]1CC[C@@H](CC(=O)N2CCOCC2)O[C@@H]1CO)c1cccc(F)c1 | -3 | 3 | -3 | -8 | 3
CN1C(=O)c2cc(NC(=O)c3cccc(F)c3)ccc2OC[C@H]2O[C@H](CC(=O)NCc3ccccc3)CC[C@@H]21 | / | -2 | / | / | 0
O=C1C=CC(=O)N1CCCCCCN1C(=O)C=CC1=O | / | 202* | / | / | /
O=C(C[C@H]1CC[C@@H]2[C@H](COC[C@H](O)CN2CC2CCCC2)O1)NCc1ccc(Cl)cc1 | -1 | -36 | 3 | 3 | /
Cc1noc(C)c1NC(=O)Nc1ccc2c(c1)C(=O)N(C)[C@H]1CC[C@@H](CC(=O)N[C@H]3CCN(Cc4ccccc4)C3)O[C@H]1CO2 | 4 | 5 | -1 | 15 | 5
Cc1ccc(-n2c(=O)cc(N3CC(C)OC(C)C3)[nH]c2=O)cc1 (centres undefined) | 44* | / | -6 | -5 | 5
COc1ccc(NC(=O)CSc2ccc(-c3ccco3)nn2)cc1OC | -1 | 41* | 0 | -3 | 15
COc1cc2c3nnc(-c4ccc(F)cc4)c-3cn(Cc3ccc(C)cc3)c2cc1OC | 2 | / | + | i | 4
COc1cc(N=Nc2ccc3ccccc3c2)ccc1O | 29* | -10 | -3 | -17 | 4
CC(=O)NC[C@H]1[C@@H](c2ccc(-c3ccccc3)cc2)[C@@H](CO)N1C(=O)C1CCC1 | 0 | 2 | -6 | -45 | -1
COc1ccc(S(=O)(=O)Nc2ccc3c(c2)C(=O)N([C@@H](C)CO)C[C@@H](C)[C@H](CN(C)S(=O)(=O)c2ccccc2)OCCCC[C@H](C)O3)cc1 | -3 | -4 | -13 | -4 | /
CCc1ccc(OCC(=O)NC(NC(=S)Nc2ccccc2C)C(Cl)(Cl)Cl)cc1 (centres undefined) | 2 | / | -2 | -12 | 1
O=C(Nc1ccc2c(c1)OCO2)N[C@@H]1CC[C@@H](CCNC(=O)C2CCCC2)O[C@H]1CO | -9 | -11 | 90* | 2 | 6
N#Cc1ccccc1Sc1ccccc1C(=O)NCC(c1ccco1)N1CCCC1 (centres undefined) | 27* | 1 | -7 | -227 | /
COc1ccc(-c2ccc3c(c2)[C@@H]2[C@@H](CCN2C(=O)c2ccc4c(c2)OCO4)[C@H](CO)N3)cc1 | / | 9 | / | / | 1
C[C@@H]1CN([C@H](C)CO)C(=O)c2cccc(NC(=O)Nc3ccc(C(F)(F)F)cc3)c2O[C@@H]1CN(C)CC1CCCCC1 | 7 | -8 | 2 | 57* | 8
COc1ccccc1CNC(=O)COc1cccc(-n2cnnn2)c1 | -1 | 5 | -10 | -13 | /
COc1cccc(OCc2nnc(SCc3cc(=O)[nH]c4ccccc34)o2)c1 | 38* | -1 | 3 | -6 | /
C=CCN=C1CC(C)(C)C(C(=O)OC)C(O)=C1C(=O)CCC (centres undefined) | -2 | 73* | -3 | -5 | /
C[C@@H]1CN([C@@H](C)CO)C(=O)c2cc(C#Cc3ccccc3F)cnc2O[C@H]1CN(C)C(=O)Cc1cccnc1 | 0 | -19 | 2 | 2 | 2
